Source: PubChem BioAssay
Active and inactive are the calls of the source.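 The calls were made as follows, unless noted: active = viability at or below 10% of carrier control in both of two separate runs; inconclusive = viability at or below 10% in only one of the two runs; inactive = the rest.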

Columns and labels:
[1] = Her2 expression decrease, cell viability multiplex – SKBR3 breast tumor cells, AlphaScreen, ATP viability, primary screen (AID 461;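 active = Her2 level under about 52% in both replicate screens, with viability over 70% of control, limit read from the data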;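 as to Her2 level: lower value means less Her2 protein in the cells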;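 as to viability: percent of carrier control wells set as 100% viability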); details: SKBR3 Her2 protein level, 18-24 h, measured here: SKBR3 viability, ATP luminescence, at 10 µM
[2] = molecular target: Receptor tyrosine-protein kinase erbB-2 (Homo sapiens) (UniProt P04626); assay: as above; details: 18-24 h, at 10 µM, stronger effect = lower value
[3] = reduced viability of SK-BR-3 breast cancer cells – cell-based, 24 h, human, pilot screen (AID 572); details: SK-BR-3 viability, CellTiter-Glo luminescence, at 10 µM, stronger effect = lower value;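 also: compound exposure lasted between 18 and 24 h rather than exactly 24 h; 100% = carrier-treated control wells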
[4] = HUVEC growth inhibition – cell-based, human, primary screen (AID 575;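 active = viability at or below 30% in both replicate assays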;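 also: 100% = median of untreated cell wells with 0.1% DMSO on each plate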); details: HUVEC proliferation, CellTiter-Glo luminescence, 72 h; at 10 µM; stronger effect = lower value
How it was run: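 Test system: HUVEC primary cells. Quantity: 1250 endothelial cells in each well. Dosing: single-point 10 µM, DMSO 0.1% final. Incubation: 72 h treatment at 37 °C. Measured by: CTG luminescence. Control set: DMSO cell controls and MePR drug controls. Plate: collagen-coated 384-well format.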

[5] = H69AR cell proliferation blockers – human, duplicate replicates, primary screen (AID 580;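 active = viability at or under a set limit in both replicates, limit being median viability minus 3 SD, cut at about 48% in these data, passing the limit was not always enough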;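 also: 100% = mean luminescence of untreated wells and 0% = no signal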); details: H69AR lung tumor cells viability, ATP luminescence, 72 h; at 10 µM; stronger effect = lower value
[6] = MRP1 drug-resistance reversers in H69AR cells – cell-based, doxorubicin co-treatment, pilot screen (AID 601;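 active = viability loss from added drug above about 55%, and viability with drug at most 40%, in both replicates, limit read from the data, passing the limit was not always enough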); details: CellTiter-Glo, 72 h, at 10 µM; for differential viability (reversal): stronger effect = higher value
[7] = yeast transport mutant growth inhibition pilot in 384-well plates, post-Golgi transport modulator project (AID 636; in the data active = inhibition above about 31%); details: absorbance 615 nm, about 18 h, stronger effect = higher value
[8] = growth suppression of yeast trafficking mutant, preliminary HTS, modulators of trafficking downstream of Golgi apparatus project, 1536-format plate, OD 615 nm (AID 637; in the data active = inhibition above about 30%); details: yeast transport mutant growth, absorbance 615 nm, 18 h; stronger effect = higher value
[9] = H69AR cells + 2 uM doxorubicin, measured here: viability with 2 uM doxorubicin, stronger effect = lower value
[10] = H69AR cells, compound alone cytotoxicity

Chain of Receptor tyrosine-protein kinase erbB-2 (Homo sapiens) (P04626 whole entry, looked up): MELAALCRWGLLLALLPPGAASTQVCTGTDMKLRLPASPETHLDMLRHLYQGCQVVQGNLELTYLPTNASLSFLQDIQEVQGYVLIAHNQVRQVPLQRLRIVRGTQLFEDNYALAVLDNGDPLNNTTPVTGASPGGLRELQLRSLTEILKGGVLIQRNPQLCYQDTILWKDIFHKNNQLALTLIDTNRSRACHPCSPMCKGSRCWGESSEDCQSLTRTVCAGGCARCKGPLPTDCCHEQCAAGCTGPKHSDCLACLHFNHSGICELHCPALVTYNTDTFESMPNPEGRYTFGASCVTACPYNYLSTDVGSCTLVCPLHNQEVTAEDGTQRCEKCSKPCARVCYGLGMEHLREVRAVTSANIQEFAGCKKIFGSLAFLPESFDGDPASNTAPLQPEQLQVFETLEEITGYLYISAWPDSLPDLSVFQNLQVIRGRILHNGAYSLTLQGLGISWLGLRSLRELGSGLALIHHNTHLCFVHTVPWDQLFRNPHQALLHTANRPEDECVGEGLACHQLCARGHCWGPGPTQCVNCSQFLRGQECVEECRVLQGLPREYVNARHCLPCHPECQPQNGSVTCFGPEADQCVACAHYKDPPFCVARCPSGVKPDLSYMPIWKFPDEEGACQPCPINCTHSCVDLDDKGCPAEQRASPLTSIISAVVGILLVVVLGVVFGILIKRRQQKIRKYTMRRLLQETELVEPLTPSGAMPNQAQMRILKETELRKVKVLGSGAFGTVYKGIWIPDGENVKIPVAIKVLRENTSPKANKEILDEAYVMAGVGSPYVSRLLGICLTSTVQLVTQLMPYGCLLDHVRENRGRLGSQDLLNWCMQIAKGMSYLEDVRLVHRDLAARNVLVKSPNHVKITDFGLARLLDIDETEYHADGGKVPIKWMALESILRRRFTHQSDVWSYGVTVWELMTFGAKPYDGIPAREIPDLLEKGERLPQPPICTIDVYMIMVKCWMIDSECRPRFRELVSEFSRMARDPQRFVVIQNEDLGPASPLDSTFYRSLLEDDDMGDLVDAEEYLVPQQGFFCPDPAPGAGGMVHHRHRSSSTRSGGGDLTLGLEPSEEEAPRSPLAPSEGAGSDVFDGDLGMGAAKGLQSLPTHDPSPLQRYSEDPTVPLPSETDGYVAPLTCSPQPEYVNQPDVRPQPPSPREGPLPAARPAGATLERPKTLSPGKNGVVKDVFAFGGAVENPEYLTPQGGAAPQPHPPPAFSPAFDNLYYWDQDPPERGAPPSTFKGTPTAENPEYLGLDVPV

Row | Structure (SMILES) | viability [1] [%] | Her2 level [2] | viability [3] | viability [4] | viability [5] | differential viability (reversal) ([6]; H69AR cells + 2 uM doxorubicin) | viability [6, 9] [%] | viability [6, 10] [%] | inhibition [7] | inhibition [8]
1 | CCOC(=O)C1CCCN(C(=O)c2ccc3c(=O)n(CCOC)c(=S)[nH]c3c2)C1 (stereo not given) | 94 | 83% (inactive) | 94% (inactive) | 80.6% (inactive) | 88.6% (inactive) | 11.5% (inactive) | 77.1 | 88.6 | -4.8% (inactive) | -0.33% (inactive)
2 | CC(=O)N1CCC2(CC1)CC(=O)c1cc(OCC(=O)NCc3ccc(C)cc3)ccc1O2 | 97 | 84% (inactive) | 97% (inactive) | 99.4% (inactive) | 90% (inactive) | -0.255% (inactive) | 90.3 | 90 | -2.76% (inactive) | 0.91% (inactive)
3 | O=C(CSc1nc2ccccc2c(=O)n1CCC(=O)N1CCCCC1)NCc1ccccc1 | 102 | 80% (inactive) | 102% (inactive) | 99.5% (inactive) | 81.8% (inactive) | -13.3% (inactive) | 95.1 | 81.8 | -1.84% (inactive) | -2.86% (inactive)
4 | CC(=O)N1C(=O)N(C)C2C1N(C(C)=O)C(=O)N2C (stereo not given) | 125 | 104% (inactive) | 125% (inactive) | 92.4% (inactive) | 93.5% (inactive) | -1.64% (inactive) | 95.1 | 93.5 | -1.18% (inactive) | -6.45% (inactive)
5 | CCOC(=O)C1CCN(c2c(N(C)Cc3ccco3)c(=O)c2=O)CC1 | 78 | 105% (inactive) | 78% (inactive) | 93% (inactive) | 104% (inactive) | 15% (inactive) | 88.9 | 104 | 0.13% (inactive) | -5.5% (inactive)
6 | CCOC(=O)C1CCCN(C(=O)c2cc(=O)c3ccccc3o2)C1 (stereo not given) | 94.5 | 87% (inactive) | 94.5% (inactive) | 95.2% (inactive) | 97.3% (inactive) | -4.92% (inactive) | 102 | 97.3 | -2.89% (inactive) | -0.95% (inactive)
7 | Cc1ccc(-n2c(Cc3cccn3C)nnc2SCC(=O)NCc2ccc3c(c2)OCO3)cc1 | 97.5 | 89% (inactive) | 97.5% (inactive) | 88.2% (inactive) | 85.8% (inactive) | 5.04% (inactive) | 80.7 | 85.8 | -5.07% (inactive) | -4.59% (inactive)
8 | O=C(CS(=O)CC(=O)Nc1cccc2c1CCCC2)Nc1ccc(F)cc1 (stereo not given) | 114 | 103% (inactive) | 114% (inactive) | 88.3% (inactive) | 102% (inactive) | 4.67% (inactive) | 97.8 | 102 | -6.93% (inactive) | 4.1% (inactive)
9 | c1cncc(-c2nnc3n2N=C(c2cccs2)CS3)c1 | 90.5 | 73.5% (inactive) | 90.5% (inactive) | 78.2% (inactive) | 92.5% (inactive) | 4.06% (inactive) | 88.5 | 92.5 | -4.34% (inactive) | -0.83% (inactive)
10 | CC(C)CNS(=O)(=O)c1ccc(OCC(=O)Nc2ccc3c(c2)OCO3)c(Cl)c1 | 89.5 | 66% (inactive) | 89.5% (inactive) | 58.6% (inactive) | 66.7% (inactive) | -2.31% (inactive) | 69 | 66.7 | -5.39% (inactive) | -0.67% (inactive)
11 | CCCc1nc(N2CCOCC2)c(C#N)c2c1CCCC2 | 81 | 86.5% (inactive) | 81% (inactive) | 81.5% (inactive) | 91.4% (inactive) | -0.135% (inactive) | 91.5 | 91.4 | -0.13% (inactive) | 6.77% (inactive)
12 | COc1ccc(NC(=O)CCS(=O)(=O)c2ccc(OC)cc2)cc1 | 96 | 104% (inactive) | 96% (inactive) | 94.8% (inactive) | 83.4% (inactive) | -9.78% (inactive) | 93.2 | 83.4 | -0.4% (inactive) | -7.26% (inactive)
13 | OCc1cn(-c2ccccc2)nc1-c1ccc2c(c1)OCCO2 | 93 | 102% (inactive) | 93% (inactive) | 70.5% (inactive) | 83.9% (inactive) | -4.38% (inactive) | 88.3 | 83.9 | -7.95% (inactive) | -4.44% (inactive)
14 | O=C(Nn1c(C2CC2)nc2ccccc2c1=O)c1ccco1 | 109 | 108% (inactive) | 109% (inactive) | 93.9% (inactive) | 95.4% (inactive) | -0.5% (inactive) | 95.9 | 95.4 | -3.77% (inactive) | -6.39% (inactive)
15 | Cc1sc(NC(=O)CSc2nnc(COc3ccccc3)n2C)c(C#N)c1C | 83 | 75.5% (inactive) | 83% (inactive) | 72.2% (inactive) | 70.3% (inactive) | -3.05% (inactive) | 73.3 | 70.3 | -1.3% (inactive) | -7.3% (inactive)
16 | O=C(OCc1cc2ccccc2[nH]c1=O)c1ccco1 | 106 | 114% (inactive) | 106% (inactive) | 95.9% (inactive) | 100% (inactive) | 6.74% (inactive) | 93.3 | 100 | -1.43% (inactive) | -6.67% (inactive)

Row | Structure (SMILES) | viability [1] [%] | Her2 level [2] | viability [3] | viability [4] | viability [5] | differential viability (reversal) ([6]; H69AR cells + 2 uM doxorubicin) | viability [6, 9] [%] | viability [6, 10] [%] | inhibition [7] | inhibition [8]
17 | CCOC(=O)c1ccc2[nH]c(C)c(CN3CCN(C)CC3)c(=O)c2c1 | 114 | 81% (inactive) | 114% (inactive) | 97.9% (inactive) | 91.4% (inactive) | -0.335% (inactive) | 91.8 | 91.4 | -7.03% (inactive) | 2.79% (inactive)
18 | O=C(Nc1ccc2c(c1)OCCO2)C1CCCN(S(=O)(=O)c2cnc[nH]2)C1 (stereo not given) | 82.5 | 111% (inactive) | 82.5% (inactive) | 100% (inactive) | 94.7% (inactive) | 8.45% (inactive) | 86.2 | 94.7 | -3.2% (inactive) | -3.93% (inactive)
19 | CC1CCN(C(=O)CN2C(=O)C(C)(C)Oc3ccc(C(=O)NC4CCCC4)cc32)CC1 | 82 | 104% (inactive) | 82% (inactive) | 83.1% (inactive) | 93.4% (inactive) | 4.5% (inactive) | 88.9 | 93.4 | -5% (inactive) | -7.05% (inactive)
20 | c1ccc(Cn2nnnc2CN2CCN(c3ncccn3)CC2)cc1 | 99 | 97.5% (inactive) | 99% (inactive) | 92.1% (inactive) | 100% (inactive) | -0.765% (inactive) | 101 | 100 | -3.47% (inactive) | 0.98% (inactive)
21 | CCOc1nc2ccccc2nc1NS(=O)(=O)c1ccccc1 | 83 | 75% (inactive) | 83% (inactive) | 91.3% (inactive) | 88.5% (inactive) | 0.49% (inactive) | 88 | 88.5 | -2.24% (inactive) | 3.82% (inactive)
22 | CCN(CC)CCN1C(=O)C(O)=C(C(=O)c2cccs2)C1c1ccccn1 (stereo not given) | 86 | 82% (inactive) | 86% (inactive) | 100% (inactive) | 98% (inactive) | 18.6% (inactive) | 79.5 | 98 | -4.86% (inactive) | -1.59% (inactive)
23 | CCN(CC)Cc1csc(C(N)=O)c1 | 108 | 107% (inactive) | 108% (inactive) | 104% (inactive) | 98.1% (inactive) | 5.04% (inactive) | 93.1 | 98.1 | -1.22% (inactive) | 0.32% (inactive)
24 | CC(=O)N1C(=O)C2(C(C#N)=C(N)Oc3cc(C)oc(=O)c32)c2ccccc21 (stereo not given) | 95.5 | 112% (inactive) | 95.5% (inactive) | 95.9% (inactive) | 88.1% (inactive) | 7.52% (inactive) | 80.6 | 88.1 | 1.84% (inactive) | -2.91% (inactive)
25 | O=C(c1cccc2ccccc12)N1CCC(N2CCN(c3ccccc3)CC2)CC1 | 84 | 90.5% (inactive) | 84% (inactive) | 81.7% (inactive) | 88% (inactive) | -4% (inactive) | 92 | 88 | -1.97% (inactive) | -4.43% (inactive)
26 | CCC1CCCCN1C(=O)Cn1c(C(=O)OC)cc2sc(Cl)cc21 (stereo not given) | 76.5 | 103% (inactive) | 76.5% (inactive) | 89.2% (inactive) | 71.4% (inactive) | -17% (inactive) | 88.4 | 71.4 | -0.64% (inactive) | -0.67% (inactive)
27 | CCOC(=O)N1CCN(CC(=O)c2c(C)[nH]c3ccccc23)CC1 | 94 | 98% (inactive) | 94% (inactive) | 79.9% (inactive) | 75.2% (inactive) | -7.93% (inactive) | 83.1 | 75.2 | -5.41% (inactive) | -3.93% (inactive)
28 | COc1cc2c(cc1NC(=O)COC(=O)Cn1cnc3ccccc31)oc1ccccc12 | 92 | 89% (inactive) | 92% (inactive) | 64.4% (inactive) | 80.8% (inactive) | -16.1% (inactive) | 96.9 | 80.8 | -1.87% (inactive) | -3.23% (inactive)
29 | O=C(C1CCN(c2nnnn2-c2ccccc2)CC1)N1CCN(c2ccccc2)CC1 | 106 | 87.5% (inactive) | 106% (inactive) | 85.6% (inactive) | 79% (inactive) | 1.51% (inactive) | 77.5 | 79 | -5.27% (inactive) | 5.08% (inactive)
30 | CCC1c2ccc(C)n2CCN1C(=O)Nc1ccccc1OC (stereo not given) | 89.5 | 69.5% (inactive) | 89.5% (inactive) | 97.7% (inactive) | 78.9% (inactive) | -10.8% (inactive) | 89.7 | 78.9 | -6.13% (inactive) | 4.59% (inactive)
31 | Cn1c(Cl)nc2ccccc21 | 115 | 96% (inactive) | 115% (inactive) | 90.7% (inactive) | 94.8% (inactive) | -5.28% (inactive) | 100 | 94.8 | -0.53% (inactive) | 0.97% (inactive)
